Screening results deposited in PubChem by Sanford-Burnham Center for Chemical Genomics.
DNMT1 inh: human DNMT1 methyltransferase inhibitors, primary screen, biochemical, molecular beacon, fluorescence, HinP1I cleavage, uHTS; AID 588458, 2011; 0.83% of 360,000 active; inhibition (reported as % activation of signal), % at 10 µM; DNA (cytosine-5)-methyltransferase 1 (Homo sapiens), P26358; in the data active = inhibition above about 50%
SUMO1-SIM PPI: modulators of SUMO1 protein-protein interactions, primary screen, biochemical, uHTS; Small ubiquitin-related modifier 1 (Homo sapiens), P63165; SUMO1 binding to a labelled peptide, TR-FRET, 1 h; inhibition, % at 20 µM; 0.33% of 360,000 active; AID 602429, 2012; in the data active = inhibition above about 37%
Target sequence (P63165 whole entry, looked up): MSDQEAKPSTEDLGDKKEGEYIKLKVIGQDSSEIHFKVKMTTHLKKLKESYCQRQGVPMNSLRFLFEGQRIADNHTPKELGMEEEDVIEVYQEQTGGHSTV
LMPTP block: LMPTP phosphatase inhibitors, primary screen, biochemical, fluorescence intensity, uHTS | recombinant LMPTP-A, OMFP fluorogenic substrate | inhibition, % at 20 µM | Low molecular weight phosphotyrosine protein phosphatase (Homo sapiens), P24666 | 0.22% of 360,000 active;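 active = compounds that cut the enzyme signal by at least half of the control window in the single-dose screen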;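 also: plate controls were DMSO wells with enzyme plus substrate for no effect and substrate without enzyme for full effect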
Target sequence (P24666 whole entry, looked up): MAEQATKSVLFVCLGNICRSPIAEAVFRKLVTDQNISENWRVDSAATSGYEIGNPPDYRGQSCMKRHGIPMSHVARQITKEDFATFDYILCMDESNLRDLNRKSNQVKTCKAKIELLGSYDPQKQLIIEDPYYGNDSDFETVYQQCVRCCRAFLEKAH
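Test system: LMPTP-A, protein tyrosine phosphatase of low molecular weight; Input: 0.625 nM enzyme; Incubation: 50 min dark incubation at room temperature; Signal: endpoint fluorescence intensity from OMFP dephosphorylation; Read-out basis: % inhibition versus control wells.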
STEP inh: STEP phosphatase inhibitors, primary screen, biochemical, fluorescence intensity, uHTS; 0.25% of 360,000 active; inhibition, % at 20 µM; AID 588621, 2011; recombinant STEP, OMFP fluorogenic substrate; Tyrosine-protein phosphatase non-receptor type 5 (Homo sapiens), P54829;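 active = inhibition at 20 µM, scaled per plate between control wells, above about 37%, limit read from the data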;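 also: 0% = DMSO with enzyme and substrate and 100% = substrate only without enzyme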
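System: STEP phosphatase, cell-free reaction; Buffer or medium: Bis-Tris pH 6.0 buffer with DTT, detergent; Incubation: 20 min at room temperature, dark; Measured by: fluorescence, 480/540 nm.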
Scp-1 inhibitor: Scp-1 phosphatase inhibitors, primary screen, biochemical, colorimetric, uHTS. Carboxy-terminal domain RNA polymerase II polypeptide A small phosphatase 1 (Homo …. Recombinant Scp1, phosphopeptide, malachite green phosphate absorbance. inhibition, % at 20 µM. 0.88% of 340,000 active;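 active = inhibition above about 50% at 20 µM, limit read from the data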;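 also: plate controls were DMSO wells with enzyme for no effect and wells lacking enzyme for full effect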
Target sequence (Q9GZU7 76-261 limits assumed): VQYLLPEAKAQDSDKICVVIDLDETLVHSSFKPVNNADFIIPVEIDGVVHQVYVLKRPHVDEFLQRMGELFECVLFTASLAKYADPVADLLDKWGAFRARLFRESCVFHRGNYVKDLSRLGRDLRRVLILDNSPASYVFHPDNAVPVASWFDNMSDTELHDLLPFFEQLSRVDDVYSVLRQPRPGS
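Incubation: 45 min enzyme reaction at room temperature / System: truncated SCP-1 phosphatase (76-261aa) / Reagent: Phospho 17-mer peptide substrate / Buffer or medium: Acidic Tris acetate buffer with magnesium and detergent / Signal: absorbance at 630 nm / Doses: one concentration, 20 µM, with 1.0% DMSO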
Scp1 confirm: Scp-1 phosphatase inhibitors, retest, confirmation, biochemical, colorimetric, single concentration. 61% of 2,500 active. inhibition, % at 20 µM. AID 540281, 2011. shares compounds with Scp-1 inhibitor. recombinant SCP-1 catalytic domain, phosphate release, malachite green absorbance;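 also: plate controls were DMSO with enzyme for no effect and buffer wells lacking enzyme for full effect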
Scp-1 MG ctr: colorimetric readout interference by compounds, confirmation, artefact control for Scp-1 inhibitor project, biochemical, single concentration; apparent inhibition (interference), % at 20 µM; 2,500 tested, under 10 active; Colorimetric interference counterscreen, malachite green absorbance 630 nm; shares compounds with Scp-1 inhibitor;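 also: compounds added after enzyme reaction finished so only phosphate colour detection is probed; plate controls were DMSO wells with completed Scp-1 reaction for no effect and substrate wells lacking enzyme for full effect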
Scp-1 Tm shift: Scp-1 binding by thermal shift, confirmation, orthogonal assay for Scp-1 inhibitor project, biophysical, differential scanning fluorimetry; shares compounds with Scp-1 inhibitor; Recombinant SCP1, Sypro Orange thermal shift Tm; thermal shift relative to vanadate control, % at 40 µM; 25% of 1,500 active;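 active = substances whose mean melting-temperature shift, as a percentage of the reference inhibitor's shift, reaches about 5.3%, limit read from the data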;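 also: 0% = Tm of DMSO wells and 100% = Tm with sodium orthovanadate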
Active calls of the source: *. Most compounds without a hit are left out; they make up all but 1.7% or so of the library.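 The calls were made as follows, unless noted: active = inhibition of at least 30% at 20 µM; inactive = the rest.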

CCOc1ccc(C(=O)CCCC(=O)c2ccc(OCC)cc2)cc1 was read as DNMT1 inh 6.2, SUMO1-SIM PPI 8.9, LMPTP block 25.6, STEP inh 7.9, Scp-1 inhibitor 77.3*, Scp1 confirm 3.6 and Scp-1 MG ctr -0.2.
N=C1C(c2nc(-c3cccc([N+](=O)[O-])c3)cs2)=C(O)CN1NC(=O)c1ccco1 was read as DNMT1 inh -3.3, SUMO1-SIM PPI -7.3, LMPTP block 47.7, STEP inh 10.4, Scp-1 inhibitor 68.5*, Scp1 confirm -9.3 and Scp-1 MG ctr -15.1.
For CCC(C)(C)n1nnnc1C(c1ccc(C)cc1)N1CCN(Cc2ccc3c(c2)OCO3)CC1 (configuration not stated) the results were DNMT1 inh 2.2, SUMO1-SIM PPI 0.8, LMPTP block -0.7, STEP inh -10.7, Scp-1 inhibitor 65.8*, Scp1 confirm -16.6 and Scp-1 MG ctr -20.6.
For O=C(CCN1C(=O)C2C3C=CC(C3)C2C1=O)NCc1cccnc1 (configuration not stated) the results were DNMT1 inh 2.3, SUMO1-SIM PPI -0.4, LMPTP block -0.4, STEP inh -1.8, Scp-1 inhibitor 60.5*, Scp1 confirm -10.9 and Scp-1 MG ctr -15.0.
For Cc1ccc(C2/C(=C(/O)c3ccccc3)C(=O)C(=O)N2CCN2CCOCC2)o1 (configuration not stated) the results were DNMT1 inh -2.3, SUMO1-SIM PPI -1.9, LMPTP block -1.7, STEP inh 2.0 and Scp-1 inhibitor -13.1.
For O=C(CCN1C(=O)c2cccc3cccc(c23)C1=O)NCc1cccnc1 the results were DNMT1 inh 1.8, SUMO1-SIM PPI -18.3, LMPTP block -1.2, STEP inh -0.8 and Scp-1 inhibitor -4.6.
`CCCCC(=O)OCC(=O)c1ccc(OCC)cc1` gave DNMT1 inh -3.4, SUMO1-SIM PPI -2.5, LMPTP block -0.8, STEP inh 1.2 and Scp-1 inhibitor -6.8.
C=CCn1c(=NC(=O)c2sc3ccccc3c2Cl)sc2cc(S(N)(=O)=O)ccc21 was read as DNMT1 inh 33.1, SUMO1-SIM PPI -2.4, LMPTP block 38.5, STEP inh 2.5, Scp-1 inhibitor 88.2*, Scp1 confirm 78.2*, Scp-1 MG ctr -9.0 and Scp-1 Tm shift -16.2.
Screening O=C(C[C@H]1C[C@H](C(=O)N2CCCCC2)[C@@]2(CCc3ccccc3)c3[nH]c4ccc(Cl)cc4c3CCN2C1=O)NCCc1ccccn1 returned DNMT1 inh -23.8, SUMO1-SIM PPI 1.9, LMPTP block -0.3, STEP inh -0.5 and Scp-1 inhibitor 6.5.
For CC(C)C(=O)Nc1ccc(C(=O)N/N=C/c2cc(Br)cc(Br)c2O)cc1 the results were DNMT1 inh 41.3, SUMO1-SIM PPI -0.5, LMPTP block -1.4, STEP inh 13.6, Scp-1 inhibitor 54.6*, Scp1 confirm 16.1 and Scp-1 MG ctr -17.8.
Screening Oc1ccc(Nc2ccnc3cc(Cl)ccc23)cc1 returned DNMT1 inh 1.1, SUMO1-SIM PPI -16.4, LMPTP block 3.9, STEP inh -1.3 and Scp-1 inhibitor -1.8.
`c1ccc(CCn2nnnc2C(c2cccs2)N2CCN(Cc3ccc4c(c3)OCO4)CC2)cc1` (configuration not stated) gave DNMT1 inh -3.5, SUMO1-SIM PPI -4.6, LMPTP block 0.6, STEP inh -0.9, Scp-1 inhibitor 67.0*, Scp1 confirm 23.3 and Scp-1 MG ctr 5.8.
